# From ChEMBL document CHEMBL3603828, “Imine/amide-imidazole conjugates derived from 5-amino-4-cyano-N1-substituted benzyl imidazole: Microwave-assisted synthesis and anticancer activity via selective topoisomerase-II-α inhibition” (Bioorg Med Chem, 2015)
# Active and inactive are the calls of the source. The rule behind the calls is not given here.
# Experiments:
# NCI-H460 [1] = experiment: Induction of mitochondrial membrane depolarization in human H460 cells at 1 to 25 uM incubated for 24 hrs by JC1 staining based assay; format: functional, cell-based
# Outline: (§1)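 Cells were seeded at 8000 per well and treated for 24 h. JC-1 dye was added directly to the medium for 30 min at 37 °C, then excess dye was washed off with PBS. Membrane potential was read as the OD590/OD527 ratio.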
# A549 [2] = experiment: Antiproliferative activity against human A549 cells by MTT assay; format: functional, cell-based
# Outline: (§2)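 Cells from NCCS were grown in DMEM with 10% FBS and antibiotics at 37 °C under 5% CO₂. They were seeded at 8000 cells/well after trypan blue counting. Compounds were made up as 100 mM DMSO stocks and diluted in serum-free DMEM. MTT was added and cells were held 4 h at room temperature in the dark. Formazan was dissolved in DMSO and read at 570 nm. Values are averages of three independent experiments, each run in triplicate.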
# [3] = molecular target: T1, DNA topoisomerase 1 (Homo sapiens) (UniProt P11387); experiment: Inhibition of human topoisomerase-1 assessed as reduction in enzyme-mediated DNA relaxation at 100 uM incubated for 30 mins by ethidium bromide staining based agarose gel electrophoresis method
# T1 sequence (whole entry): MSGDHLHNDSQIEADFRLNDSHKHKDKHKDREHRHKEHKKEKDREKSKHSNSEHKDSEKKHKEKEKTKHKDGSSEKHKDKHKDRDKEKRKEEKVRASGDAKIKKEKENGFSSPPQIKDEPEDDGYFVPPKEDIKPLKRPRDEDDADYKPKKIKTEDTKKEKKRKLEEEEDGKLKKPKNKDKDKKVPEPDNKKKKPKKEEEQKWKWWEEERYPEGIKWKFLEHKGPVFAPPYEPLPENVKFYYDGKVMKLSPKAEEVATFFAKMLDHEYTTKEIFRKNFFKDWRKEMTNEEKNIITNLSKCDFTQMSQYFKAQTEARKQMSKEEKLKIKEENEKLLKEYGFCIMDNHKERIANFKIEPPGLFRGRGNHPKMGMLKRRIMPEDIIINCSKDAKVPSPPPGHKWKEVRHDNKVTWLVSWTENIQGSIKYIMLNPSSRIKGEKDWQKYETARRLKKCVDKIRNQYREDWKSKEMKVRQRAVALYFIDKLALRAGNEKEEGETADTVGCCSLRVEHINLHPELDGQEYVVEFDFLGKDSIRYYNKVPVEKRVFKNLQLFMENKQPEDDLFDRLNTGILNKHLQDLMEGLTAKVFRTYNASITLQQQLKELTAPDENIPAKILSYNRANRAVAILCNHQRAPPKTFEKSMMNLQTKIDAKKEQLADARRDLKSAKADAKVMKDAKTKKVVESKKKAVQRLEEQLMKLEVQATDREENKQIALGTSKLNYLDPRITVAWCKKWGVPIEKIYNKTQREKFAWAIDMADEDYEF
# Outline: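 Purified human Topo I was used with 250 ng supercoiled DNA. Buffer was Tris-HCl pH 7.9 with EDTA, NaCl, BSA, spermidine and glycerol. Compound was 100 µM in DMSO, with 30 min incubation at 37 °C. Reactions were stopped with SDS and proteinase K at 70 °C for 15 min. Products were run on 1% agarose in TAE.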
# NCI-H460 [4] = experiment: Induction of ROS generation in human H460 cells at 1 to 25 uM incubated for 24 hrs by DHE staining based assay; format: functional, cell-based
# Outline: (§3)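 Cells were seeded in DMEM/10% FBS at 8000 per well and treated for 24 h. They were washed with PBS, stained with DHE for 30 min at 37 °C and washed with ice-cold PBS. Fluorescence OD was then read on a microplate reader.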
# [5] = Antiproliferative activity against human H460 cells by MTT assay; format: functional, cell-based; settings: NCI-H460; outline: as §2
# HepG2 [6] = experiment: Antiproliferative activity against human HepG2 cells by MTT assay; format: functional, cell-based; outline: as §2
# HepG2 [7] = experiment: Induction of ROS generation in human HepG2 cells at 1 to 25 uM incubated for 24 hrs by DHE staining based assay; format: functional, cell-based; outline: as §3
# A549 [8] = experiment: Induction of ROS generation in human A549 cells at 1 to 25 uM incubated for 24 hrs by DHE staining based assay; format: functional, cell-based; outline: as §3
# HepG2 [9] = experiment: Induction of mitochondrial membrane depolarization in human HepG2 cells at 1 to 25 uM incubated for 24 hrs by JC1 staining based assay; format: functional, cell-based; outline: as §1
# [10] = molecular target: T2, DNA topoisomerase 2-alpha (Homo sapiens, UniProt P11388); experiment: Inhibition of human topoisomerase-2 alpha assessed as reduction in enzyme-mediated kinetoplast DNA decatenation incubated for 30 mins by ethidium bromide staining based agarose gel electrophoresis method
# Outline: (§4)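 Reactions with 2–4 units purified human topoisomerase II and 150 ng kDNA were set up on ice. Buffer was Tris-HCl pH 8 with NaCl, MgCl₂, DTT, BSA and ATP, and drug was 100 µM. Incubation was 30 min at 37 °C, then SDS and proteinase K for 15 min. Products were resolved on 1% agarose with ethidium bromide, visualized under UV and quantified.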
# [11] = molecular target: T2, DNA topoisomerase 2-alpha; experiment: Inhibition of human topoisomerase-2 alpha assessed as reduction in enzyme-mediated kinetoplast DNA decatenation at 100 uM incubated for 30 mins by ethidium bromide staining based agarose gel electrophoresis method; outline: as §4
# PBMC = experiment: Cytotoxic activity against human PBMC by MTT assay; format: cell-based
# Outline: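 Human peripheral blood mononuclear cells served as the normal control in an MTT read-out. Formazan was formed over 4 h at room temperature in the dark, dissolved in DMSO and read at 570 nm. Results are mean SD of three independent experiments.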
# A549 [12] = experiment: Induction of mitochondrial membrane depolarization in human A549 cells at 1 to 25 uM incubated for 24 hrs by JC1 staining based assay; format: functional, cell-based; outline: as §1
# T2 sequence (P11388 whole entry): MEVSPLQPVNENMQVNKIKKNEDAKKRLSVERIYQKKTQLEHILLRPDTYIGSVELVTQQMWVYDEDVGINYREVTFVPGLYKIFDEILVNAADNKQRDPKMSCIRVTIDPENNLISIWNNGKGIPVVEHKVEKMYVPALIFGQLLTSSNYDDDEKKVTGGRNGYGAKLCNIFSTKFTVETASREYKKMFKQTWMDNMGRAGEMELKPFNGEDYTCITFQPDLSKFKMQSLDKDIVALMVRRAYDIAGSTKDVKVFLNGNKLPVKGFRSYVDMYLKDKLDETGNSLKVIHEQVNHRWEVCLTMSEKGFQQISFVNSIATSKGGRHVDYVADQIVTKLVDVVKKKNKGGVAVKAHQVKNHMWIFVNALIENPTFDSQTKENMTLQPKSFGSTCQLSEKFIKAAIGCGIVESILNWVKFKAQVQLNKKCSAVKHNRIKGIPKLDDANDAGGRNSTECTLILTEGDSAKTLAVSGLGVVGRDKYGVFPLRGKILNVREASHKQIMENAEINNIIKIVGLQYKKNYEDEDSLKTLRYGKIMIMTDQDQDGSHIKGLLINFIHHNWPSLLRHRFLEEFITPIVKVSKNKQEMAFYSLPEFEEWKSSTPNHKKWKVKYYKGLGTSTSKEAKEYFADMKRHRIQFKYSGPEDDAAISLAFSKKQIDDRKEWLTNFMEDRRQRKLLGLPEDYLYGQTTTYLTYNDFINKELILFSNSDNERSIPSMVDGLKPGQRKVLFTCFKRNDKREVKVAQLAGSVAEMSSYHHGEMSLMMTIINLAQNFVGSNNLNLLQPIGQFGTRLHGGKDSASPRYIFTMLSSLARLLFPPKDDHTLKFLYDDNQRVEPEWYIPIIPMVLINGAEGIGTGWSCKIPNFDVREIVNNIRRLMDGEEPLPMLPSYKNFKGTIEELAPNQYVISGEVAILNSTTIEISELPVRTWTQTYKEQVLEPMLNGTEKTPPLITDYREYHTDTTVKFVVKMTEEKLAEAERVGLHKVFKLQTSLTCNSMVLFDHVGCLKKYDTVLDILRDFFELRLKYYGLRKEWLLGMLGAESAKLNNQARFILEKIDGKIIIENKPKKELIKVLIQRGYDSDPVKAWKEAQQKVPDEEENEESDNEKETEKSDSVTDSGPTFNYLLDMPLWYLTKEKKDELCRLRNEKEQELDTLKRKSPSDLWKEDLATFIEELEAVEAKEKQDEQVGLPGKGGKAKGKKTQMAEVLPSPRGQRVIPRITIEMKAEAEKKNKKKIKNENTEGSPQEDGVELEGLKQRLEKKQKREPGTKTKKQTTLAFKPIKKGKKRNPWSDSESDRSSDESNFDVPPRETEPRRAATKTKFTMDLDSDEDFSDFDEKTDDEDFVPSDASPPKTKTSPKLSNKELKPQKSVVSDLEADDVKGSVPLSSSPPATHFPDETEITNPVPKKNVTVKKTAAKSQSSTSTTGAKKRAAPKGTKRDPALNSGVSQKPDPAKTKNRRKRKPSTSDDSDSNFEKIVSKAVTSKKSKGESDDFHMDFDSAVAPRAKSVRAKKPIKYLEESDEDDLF
SMILES,Activity (NCI-H460 [1]),IC50 (A549 [2]) [µM],inhibition [3],Activity (NCI-H460 [4]),IC50 [5] [µM],IC50 (HepG2 [6]) [µM],Activity (HepG2 [7]),Activity (A549 [8]),Activity (HepG2 [9]),IC50 [10] [µM],inhibition [11],Activity (PBMC),Activity (A549 [12])
N#Cc1ncn(Cc2ccccc2Cl)c1/N=C/c1cc(Cl)cc(Cl)c1O,Active,7.5,inactive,Dose-dependent effect,11.2,12,Dose-dependent effect,Dose-dependent effect,Active,34.9,Active,Non-toxic,Active
N#Cc1ncn(Cc2ccccc2Cl)c1/N=C/c1ccc(Cl)cc1,,30.8,,,28.1,31,,,,,,Non-toxic,
COc1ccc(OC)c(/C=N/c2c(C#N)ncn2Cc2ccccc2Cl)c1,,18,,,28.3,20,,,,,,Non-toxic,
COc1ccc(/C=N/c2c(C#N)ncn2Cc2ccccc2Cl)cc1OC,,> 50,,,,> 50,,,,,,Non-toxic,
N#Cc1ncn(Cc2ccccc2Cl)c1/N=C/c1ccc(O)cc1,,35.1,,,> 40,38.2,,,,,,Non-toxic,
N#Cc1ncn(Cc2ccccc2Cl)c1/N=C/c1ccccc1[N+](=O)[O-],,37,,,,40,,,,,,Non-toxic,
COc1cc(/C=N/c2c(C#N)ncn2Cc2ccccc2Cl)ccc1O,,39,,,,> 40,,,,,,Non-toxic,
N#Cc1ncn(Cc2ccccc2Cl)c1/N=C/c1c[nH]c2ccccc12,,10.9,,,14.6,15,,,,,Active,Non-toxic,
COc1cc([C@@H]2c3cc4c(cc3[C@@H](O[C@@H]3O[C@@H]5CO[C@@H](C)O[C@H]5[C@H](O)[C@H]3O)[C@H]3COC(=O)[C@H]23)OCO4)cc(OC)c1O [ETOPOSIDE],,18.2,,,> 30,20.9,,,,,Active,Non-toxic,
